Compound activity (PubChem)
RGS4 inh: human RGS4 inhibition; HEK293 M3R/RGS4 inducible, Fluo-4 calcium flux; hits give high values; triggered by carbachol at its EC20; AID 463165; B-score at 10 µM; actives 0.45% (n = 310,000); P49798;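 active = B-score, a plate-corrected calcium signal, over three deviations above library mean, with baseline fluorescence within five deviations of library mean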;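 note: RGS4 expression induced by doxycycline in cells with stable M3 receptor; B-score is computed from the integrated fluorescence ratio over baseline after carbachol; higher B-score means a larger calcium signal and so more RGS4 inhibition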
Target sequence (P49798 whole entry, looked up): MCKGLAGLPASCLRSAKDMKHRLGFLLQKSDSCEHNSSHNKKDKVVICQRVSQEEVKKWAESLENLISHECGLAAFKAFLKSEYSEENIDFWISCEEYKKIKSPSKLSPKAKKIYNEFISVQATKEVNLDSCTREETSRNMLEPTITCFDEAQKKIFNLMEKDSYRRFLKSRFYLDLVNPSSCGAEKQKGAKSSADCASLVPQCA
MrgX1 agonist: activates human MrgX1 receptor signaling | MrgX1-HEK293 cells, Fluo-4 calcium fluorescence, agonist mode; hits give high values | B-score at 10 µM | actives 0.44% (n = 310,000) | AID 588627;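 active = calcium response B-score plate-corrected fluorescence ratio at least 3 library SD, with starting fluorescence B-score inside 5 SD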
Target sequence (Q96LB2 whole entry, looked up): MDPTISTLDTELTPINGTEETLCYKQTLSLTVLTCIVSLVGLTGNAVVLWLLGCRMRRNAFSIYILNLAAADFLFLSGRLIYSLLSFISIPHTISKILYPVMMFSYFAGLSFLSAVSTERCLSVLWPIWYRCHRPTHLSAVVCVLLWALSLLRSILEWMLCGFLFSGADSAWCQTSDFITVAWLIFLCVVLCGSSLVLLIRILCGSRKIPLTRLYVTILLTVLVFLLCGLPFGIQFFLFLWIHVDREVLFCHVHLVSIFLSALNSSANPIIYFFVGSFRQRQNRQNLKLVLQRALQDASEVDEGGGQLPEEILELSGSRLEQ
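Test system: Stable human MrgX1 HEK293 cell line | Schedule: Overnight plating before 1 h dye loading | Read-out basis: Baseline-normalised fluorescence change ratio, B-scored | Detection: Kinetic calcium dye fluorescence, Fluo-4 NW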
MrgX1 antag: human MrgX1 receptor antagonism, primary screen; MRGX1-HEK293 calcium flux, Fluo-4, BAM8-22 antagonism; hits give low values; B-score at 10 µM; actives 1.3% (n = 310,000);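 active = calcium-response B-score plate-corrected more than 3 library SD below zero, starting fluorescence within 5 deviations, no agonist response on first addition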;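 note: peak minus trough fluorescence over baseline after final BAM8-22 challenge near maximal dose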
MrgX1 PAM: human MrgX1 positive allosteric modulation, primary screen. MrgX1-HEK293, Fluo-4 calcium flux, FDSS; hits give high values. AID 588675. B-score at 10 µM. actives 0.63% (n = 310,000). Q96LB2;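 active = plate-corrected calcium response at least 3 library SD above typical, normal starting fluorescence, not activating the receptor alone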;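 note: compound read alongside a low EC10 to EC30 dose of BAM8-22 agonist; peak minus trough fluorescence over baseline measured at the second addition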
RGS4 act: RGS4 potentiation or activation; HEK293 M3R/inducible RGS4, carbachol calcium flux Fluo4; hits give low values; actives 0.92% (n = 310,000); B-score at 10 µM; AID 463111;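 active = B-score of the integrated calcium signal more than 4 SD below the library mean, with starting fluorescence not abnormally high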;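 note: negative B-score means reduced calcium response which marks RGS4 activation or potentiation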
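test system = HEK293 cells with stable M3R and inducible RGS4 | schedule = recording 10 s baseline at 1 Hz, 100 s post-agonist | technique = Fluo4-AM (2 µM) calcium-flux fluorescence, kinetic read | measure = Agonist-evoked peak-minus-minimum fluorescence over baseline, integrated ratio, B score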
RGS4 activ val: confirmation of RGS4 activators; shares compounds with RGS4 act; HEK293 M3R/RGS4 inducible, carbachol calcium flux Fluo4; inhibition, % at 10 µM; actives 89% (n = 1,100); AID 602282;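 active = inhibition above 3 SD of the buffer control wells, cut at about 41% in these data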;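 note: signal is the integrated peak-minus-minimum Fluo4 fluorescence over baseline ratio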
RGS4 act ctr: activity in cells without induced RGS4 expression | shares compounds with RGS4 act | HEK293 M3R non-induced RGS4, Fluo4 calcium flux; after carbachol challenge at its EC90 | inhibition, % at 10 µM | actives 82% (n = 1,100);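 active = inhibition exceeding 3 SD of buffer-only control wells, cut at about 26% in these data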;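 note: percent drop in integrated peak-minus-baseline over baseline Fluo4 ratio after carbachol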
A number is an active result; 0 = inactive; - = no result given. Most compounds without a hit are left out; they make up all but 3.5% or so of the library.

SMILES | RGS4 inh | MrgX1 agonist | MrgX1 antag | MrgX1 PAM | RGS4 act | RGS4 activ val | RGS4 act ctr
CCCc1cc(C(=O)N2CCN(c3ccc(C(F)(F)F)cn3)CC2)sc1C | 0 | 0 | 0 | 0 | -11 | 83 | 56
O=S(=O)(Nc1ccc(Cl)cc1)c1ccc(N2CCOCC2)c(NC(=S)NC2CC2)c1 | 0 | 0 | 0 | 0 | -12 | 0 | 0
O=C(CSc1ccc(Cl)cc1)Nc1cccc(-c2nc3ncccc3o2)c1 | 0 | 0 | 0 | 0 | -8.74 | 92.5 | 91.8
COc1ccc(-c2cc3c(=O)n(CC(=O)N4CCN(C)CC4)ncn3n2)cc1 | 0 | 0 | 0 | 0 | 0 | - | -
CCSc1ccccc1C(=O)N1CCC2(CC1)CC(=O)c1ccccc1O2 | 0 | 0 | 0 | 0 | 0 | - | -
CCSc1nc2c(c(=O)n(C)c(=O)n2C)n1Cc1ccc(Cl)cc1 | 0 | 0 | 0 | 0 | 0 | - | -
Cn1c2ccccc2c2cc(/C=N/NC(=O)c3ccc(O)cc3O)ccc21 | 0 | 0 | 0 | 0 | 0 | - | -
COc1ccc(C(=O)Nc2ccccc2C(=O)Nc2ccncc2)cc1 | 0 | 0 | 0 | 0 | 0 | - | -
CCN(CC)CCNC(=O)C1c2cc(OC)c(OC)cc2C(=O)N(C)C1c1cccs1 (stereo not drawn) | 0 | 0 | 0 | 0 | 0 | - | -
Cc1c(C(=O)NCc2ccc(S(N)(=O)=O)cc2)oc2ccc(Cl)cc12 | 0 | 0 | 0 | 0 | 0 | - | -
CCC(C)Nc1nc(OC(C(F)(F)F)C(F)(F)F)nc(OC(C(F)(F)F)C(F)(F)F)n1 (stereo not drawn) | 0 | 0 | 0 | 0 | -7.9 | 90 | 53
OCC1(Cc2ccccc2)CCN(Cc2ccc(-c3ccco3)cc2)CC1 | 0 | 0 | 0 | 0 | -9.97 | 89.5 | 51.8
O=C(CCS(=O)(=O)Cc1ccccc1)Nc1nc2c(s1)CCCC2 | 0 | 0 | 0 | 0 | -10.6 | 0 | 0
COc1cccc(Nc2ncnc3sccc23)c1 | 0 | 0 | 0 | 0 | 0 | - | -
COc1ccc(C(CNC(=O)c2ccc(Cl)c(NC(=O)c3cccs3)c2)N2CCCC2)cc1 (stereo not drawn) | 0 | 0 | 0 | 0 | -12.5 | 89.0 | 52.3
Cc1cc(C)cc(NS(=O)(=O)c2c(C(=O)N3CCOCC3)c(C)n(C)c2C)c1 | 0 | 0 | 0 | 0 | 0 | - | -
CC(C)(C)C(O)(CC#CCN1CCCC1)c1ccccc1 (stereo not drawn) | 0 | 0 | 0 | 0 | -9.41 | 76.5 | 31.3
Cc1nn(C)c(Cl)c1S(=O)(=O)N1CCC(CO)(CCc2ccccc2)CC1 | 0 | 0 | 0 | 0 | 0 | - | -
COc1ccc(C(=O)N/N=C/c2ccc3cccc(OCc4ccccc4)c3n2)cc1 | 0 | 0 | 0 | 0 | -11.4 | 91.0 | 47.3
O=C(c1cccc(COc2ccc(Cl)cc2Cl)c1)N1CCN(c2ccccn2)CC1 | 0 | 0 | 0 | 0 | -7.9 | 94 | 80
CS(=O)(=O)N1CCC(C(=O)Nc2ccc(F)c(Cl)c2)CC1 | 0 | 0 | 0 | 0 | -8.4 | 0 | 0
Cc1cccc(NC(=O)N2CCc3ccccc3C2)c1C | 0 | 0 | 0 | 0 | 0 | - | -
CCc1ccc(OCCNC(=O)c2ccccc2SCc2ccccc2)cc1 | 0 | 0 | 0 | 0 | -11.3 | 94.0 | 79.8
CC(C)(C)NC(=O)C(c1ccco1)N(Cc1ccc2c(c1)OCO2)C(=O)c1snc(C(N)=O)c1N (stereo not drawn) | 0 | 0 | 0 | 0 | 0 | - | -
O=C(c1nc2ccccc2s1)N1CCN(c2ccccn2)CC1 | - | 0 | 0 | 0 | - | - | -
SMILES | RGS4 inh | MrgX1 agonist | MrgX1 antag | MrgX1 PAM | RGS4 act | RGS4 activ val | RGS4 act ctr
COc1ccc(Nc2nc(-c3ccccc3O)nc3ccccc23)cc1 | 0 | 0 | 0 | 0 | -6.96 | - | -
O=C(Nc1ccc(S(=O)(=O)N2CCOCC2)cc1)c1cc(-c2cc(Cl)ccc2O)n[nH]1 | 0 | 0 | 0 | 0 | -8.38 | 93.0 | 70.8
Cc1ccccc1Sc1c(C#N)c(-c2ccccc2)nn1C | 0 | 0 | 0 | 0 | -8.3 | 88 | 58
CSc1ccc(CN2CCC(Oc3ccc(C(=O)N4CCCC4)cc3)CC2)cc1 | 0 | 0 | 0 | 0 | -8.51 | 87.0 | 38.8
Cc1ccc(C(O)Cn2nc(C)cc2C)cc1 (stereo not drawn) | 0 | 0 | 0 | 0 | 0 | - | -
COc1ccc(CNC(=O)N2CCN(c3ccccc3OC)CC2)cc1 | 0 | 0 | 0 | 0 | 0 | - | -
Cc1ccc(NC2=NC(c3ccc(F)cc3)n3c(nc(C)cc3=O)N2)cc1 (stereo not drawn) | 0 | 0 | 0 | 0 | 0 | - | -
CCOC(=O)C1CCN(S(=O)(=O)c2ccc3c(c2)CCCN3C(C)=O)CC1 | 0 | 0 | 0 | 0 | 0 | - | -
CCOC(=O)c1c(C)[nH]c(C(=O)N/N=C\c2ccccc2Cl)c1C | 0 | 0 | 0 | 0 | 0 | - | -
Cn1c(=O)n(CCOc2ccccc2Cl)c2ccccc21 | 0 | 0 | 0 | 0 | -7.8 | 88 | 40
CC1=C(c2ccccc2)SC2=NCCN21 | 0 | 0 | 0 | 0 | -9.67 | 75.0 | 31.3
Cc1ccc2c(CN3CCN(Cc4ccc5c(c4)OCO5)CC3)cc(=O)oc2c1C | 0 | 0 | 0 | 0 | -8.72 | 0 | 0
CCN(CC)c1ccc(N=C2C(=O)Nc3ccccc32)cc1 | 0 | 0 | 0 | 0 | -11 | 84 | 39
CC(=O)Oc1ccc(/C=C2/SC(=S)N(Cc3ccccc3)C2=O)cc1 | 0 | 0 | 0 | 0 | 0 | - | -
CC(=O)c1cccc(OCC(=O)N2CCN(c3ccc(C(F)(F)F)cn3)CC2)c1 | 0 | 0 | 0 | 0 | -12 | 0 | 0
Cc1cccc(COc2ccc(/C=N/NC(=O)c3nnn(-c4nonc4N)c3COc3ccc(F)cc3)cc2)c1 | 0 | 0 | 0 | 0 | 0 | - | -
O=S(=O)(Nc1nc2ccccc2[nH]1)c1ccc(Cl)cc1 | 0 | 0 | 0 | 0 | -9.4 | 92 | 90
O=S(=O)(c1ccc(N2CC=C(c3ccccc3)CC2)nc1)N1CCCC1 | 0 | 0 | 0 | 0 | -9.32 | 54.5 | 0
CC(CCc1ccccc1)NC(=O)CCNC(=O)Cn1ccc2ccccc2c1=O (stereo not drawn) | 0 | 0 | 0 | 0 | 0 | - | -
Cc1ccc(NC(=O)CN2CCN(C)CC2)cc1S(=O)(=O)N1CCOCC1 | 0 | 0 | 0 | 0 | 0 | - | -
Cc1ccc(-c2nc(CN3CCCC(C(=O)N4CCOCC4)C3)c(C)o2)cc1 (stereo not drawn) | 0 | 0 | 0 | 0 | 0 | - | -
Cc1ccc2cc(C(c3nnnn3CC3CCCO3)N3CCc4ccccc4C3)c(=O)[nH]c2c1 (stereo not drawn) | 0 | 0 | 0 | 0 | 0 | - | -
CC(=O)Oc1ccc(N2C(=O)C3C4C=CC(CO)(O4)C3C2=O)cc1 (stereo not drawn) | 0 | 0 | 0 | 0 | 0 | - | -
[O-][n+]1cccc2c(Br)cc(Br)c(O)c21 | 0 | 0 | -4.73 | 0 | 0 | - | -
COC(=O)C(Nc1ccccc1Cl)(c1cc(C)c(O)c(C)c1)C(F)(F)F (stereo not drawn) | 0 | 0 | 0 | 0 | -9.6 | 93 | 97
COc1ccc(NC(=O)CC2C(=O)N(c3ccc(F)cc3)C(=S)N2NC(=O)c2ccc(Cl)cc2)cc1 (stereo not drawn) | 0 | 0 | 0 | 0 | -11 | 0 | 0
